Reference: PMC5099097 (Antiviral research, 2016)

Tests used:
HCMV T3429 (UL54 mutant) = assay: SEAP assay, recombinant GCV-resistant HCMV T3429 on MRC-5 cells; type: cell-based, human cytomegalovirus; details: Supplemental Table 1 (values not available)
HCMV T3252 (UL97 mutant) = assay: SEAP assay, recombinant GCV-resistant HCMV T3252 on MRC-5 cells; type: cell-based, human cytomegalovirus; details: Supplemental Table 1 (values not available)
HCMV TB40E [1] = assay: GCV and p5RD alone and combined, TB40E-Luc on MRC-5 cells; type: cell-based, human cytomegalovirus; details: 3 μM GCV alone
HCMV TB40E [2] = assay: Luciferase assay: peptide reduction of HCMV TB40E-Luc infection of MRC-5 cells; type: cell-based, human cytomegalovirus; details: peptide concentration >200 μM
HCMV TB40E [3] = assay: Luciferase assay: TB40E-Luc infection of MRC-5, HFF, ARPE-19 and HAEC cells; type: cell-based, human cytomegalovirus; details: 200 μM peptide added 30 min prior to infection, ARPE-19, HAEC
Method in brief: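 At 80–85% confluency, cells (MRC-5, HFF, ARPE-19 or HAEC) got 200 μM peptide in 10% FBS/PBS, or vehicle alone, 30 min before HCMV TB40E (luciferase, UL18 promoter) at ~35–50 pfu (~2500–3000 RLU). Inoculum was removed after 60 min at 37 °C. Cells were lysed after 3 days and luminescence read. Uninfected background was subtracted and values normalized to infected untreated cells. Three experiments, three replicates each.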

[4] = design: species or system BALB/c mice; details: mouse, in vivo, iv
MCMV = details: relative to p5; ref Dogra et al., 2015; Martin et al., 2013; Wall et al., 2011; cited from earlier work

| Compound | susceptibility of T3429 to GCV (HCMV T3429 (UL54 mutant)) | susceptibility of T3252 to GCV (HCMV T3252 (UL97 mutant)) | reduction in HCMV infection (HCMV TB40E [1]) | reduction of HCMV infection (HCMV TB40E [2]) [%] | reduction of HCMV infection in all cell types (HCMV TB40E [3]) [%] | time by which the majority of the peptide was excreted or degraded [4] [h] | time retained at high levels in the spleen, liver and kidneys post injection [4] | blocks MCMV infection more efficiently than p5 (fold) (MCMV) [x] |
| --- | --- | --- | --- | --- | --- | --- | --- | --- |
| Nc1nc(O)c2ncn(COC(CO)CO)c2n1 [GCV, ganciclovir] | resistant to high concentrations | resistant to high concentrations | ~ 95% | – | – | – | – | – |
| GGGYSRAQRAQARQARQAQRARGARQ [p5R] | – | – | – | ≥ 90 | > 80 | ≤ 4 | rapidly dehalogenated and/or excreted | 2 |
